Structures can show the parent of a compound that is named as a salt.
Key:
[1] = tested on: HT29 cells (TNF-α-induced necroptosis); test: Necroptosis induction and inhibition assay in HT29; format: cell-based, human; settings: for EC50: Homo sapiens, HT-29, read-out: EC50^HT29 against TNF-α-induced necroptosis, zVAD (20 μM), human TNF-α (40 ng/mL), Smac mimetic SM-164 (100 nM), CCK-8
[2] = tested on: L929 cells (TNF-α-induced necroptosis); test: Necroptosis induction and inhibition assay in L929; format: cell-based, mouse; settings: for EC50: Mus musculus, L929, read-out: EC50^L929 against TNF-α-induced necroptosis, mouse TNF-α (20 ng/mL) and zVAD (10 μM), CCK-8
[3] = tested on: RIPK3 and MLKL phosphorylation in L929 cells; test: Western blot of RIPK3 and MLKL phosphorylation, L929; format: cell-based, mouse; settings: L929, inhibitors at 3 and 10 µM, necroptosis induced for 3 hours
In short: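 L929 cells were grown in 6-well plates to about 80% confluency and given test compound or DMSO with zVAD (10 μM) for 1-2 h. Mouse TNF-α (20 ng/mL) was then added for 3 h. Cells were washed three times in cold PBS and lysed in 10 mM Tris-HCl pH 8.0, 1% SDS, 1 mM orthovanadate with protease and phosphatase inhibitors. Lysates were boiled for 10 min and stored at -80 °C. Phospho-RIPK3 and phospho-MLKL were immunoblotted after 10% SDS-PAGE and PVDF transfer.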

RIPK3-RIPK1 interaction = RIPK3-RIPK1 interaction (Mus musculus, UniProt Q9QZL0); test: RIPK1 immunoprecipitation; format: cell-based; settings: L929, 10 µM, 5 hours
RIPK3-RIPK1 interaction, sequence (Q9QZL0 whole entry): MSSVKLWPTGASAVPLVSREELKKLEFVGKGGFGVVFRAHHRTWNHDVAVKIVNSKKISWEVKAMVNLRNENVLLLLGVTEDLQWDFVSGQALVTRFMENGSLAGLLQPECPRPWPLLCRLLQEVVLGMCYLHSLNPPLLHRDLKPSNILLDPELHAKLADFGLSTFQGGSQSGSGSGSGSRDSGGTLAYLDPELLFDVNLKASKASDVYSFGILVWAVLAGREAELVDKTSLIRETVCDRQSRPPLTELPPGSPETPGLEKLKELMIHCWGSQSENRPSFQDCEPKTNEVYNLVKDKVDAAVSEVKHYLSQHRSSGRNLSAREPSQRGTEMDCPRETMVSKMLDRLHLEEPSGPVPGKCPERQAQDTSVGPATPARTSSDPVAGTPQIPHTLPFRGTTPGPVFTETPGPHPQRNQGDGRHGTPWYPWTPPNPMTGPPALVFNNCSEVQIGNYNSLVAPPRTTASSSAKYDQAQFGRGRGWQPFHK
In short: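 Lysates were cleared at 17,000 g for 15 min at 4 °C, and an input sample was kept. Lysate was incubated with anti-RIPK1 antibody on protein A/G magnetic beads for 2 h at 4 °C. Co-precipitated RIPK3 was detected by Western blot. Normalized quantification came from three independent experiments.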

[4] = tested on: caspase 3 activity in L929 cell lysates; test: Caspase 3 activity in L929 cell lysates; format: cell-based, mouse
In short: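 L929 cells were cultured 12 h in 12-well plates, then exposed to test compound or DMSO for 0, 1, 2, 3 or 4 h. Protein was measured by BCA. Lysate was incubated with Ac-DEVD-pNA overnight at 37 °C and read at A405 minus blank. Three experiments, each in triplicate.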

L929^RIPK3-/- cells = test: Cell viability assay with or without zVAD, L929 RIPK3 knockout; format: cell-based, mouse
In short: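 L929 cells were grown in MEM with 10% FBS. RIPK3 was knocked out by CRISPR/Cas9 (sgRNA against mouse RIPK3), and knockout was confirmed by sequencing and immunoblot. Knockout lines with or without re-expressed RIPK3 K51A or K51A/R69H were seeded at 10,000–20,000 cells/well and left to attach for 24 h. Cells were exposed to test compound alone or with zVAD for 18–20 h. Viability was read by CCK-8 (1–2 h, 37 °C, A450). Three experiments in triplicate; CC50 by nonlinear regression.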

[5] = tested on: caspase 3 and caspase 8 cleavage in L929 cells; test: Western blot of caspase 3 and caspase 8 cleavage in L929 cells; format: cell-based, mouse; settings: L929, 3 hours
In short: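 L929 cells in 12-well plates at about 80% confluency were exposed for 3 h to test compound, DMSO or medium, each with 10 µM zVAD. Cells were lysed at room temperature in a Triton X-100/Tris-based 1× SDS sample buffer and boiled 10 min. Proteins were run on 15% SDS-PAGE and blotted to PVDF. Membranes were blocked in 5% milk and probed for caspase 3 and caspase 8 cleavage overnight at 4 °C. Three independent experiments.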

[6] = tested on: RIPK3 and MLKL phosphorylation in HT29 cells; test: Western blot of RIPK3 and MLKL phosphorylation, HT29; format: cell-based, human; settings: HT29, inhibitors at 3 and 10 µM, necroptosis induced for 3 hours
In short: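 HT29 cells were grown in 12-well plates to about 80% confluency and given test compound or DMSO with zVAD (20 μM) for 1-2 h. Necroptosis was then induced with human TNF-α (40 ng/mL) plus SM-164 (100 nM) for 3 h. Cells were washed three times in cold PBS and lysed for 10 min at room temperature in RIPA buffer with protease and phosphatase inhibitors and SDS loading buffer. Phospho-RIPK3 and phospho-MLKL were immunoblotted after 10% SDS-PAGE and PVDF transfer.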

RIPK2 = RIPK2 (Homo sapiens, UniProt O43353); test: ADP-Glo kinase assay, RIPK2; format: biochemical
RIPK2, sequence (O43353 1-310): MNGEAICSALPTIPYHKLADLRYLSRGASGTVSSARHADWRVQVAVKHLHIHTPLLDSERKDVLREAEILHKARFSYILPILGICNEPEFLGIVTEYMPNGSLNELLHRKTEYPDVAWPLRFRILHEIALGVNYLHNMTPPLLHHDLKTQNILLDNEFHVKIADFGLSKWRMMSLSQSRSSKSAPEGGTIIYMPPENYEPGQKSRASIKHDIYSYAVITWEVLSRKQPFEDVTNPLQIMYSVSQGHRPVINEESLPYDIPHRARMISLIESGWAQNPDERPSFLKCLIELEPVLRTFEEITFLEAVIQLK
In short: (§1)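 Human kinase domains were expressed in Sf-9 cells from baculovirus and purified by Ni-NTA then size exclusion: BRK 185-446 (C433T, C-terminal 6×His) and RIPK2 1-310 (C-terminal 10×His). Each was preincubated with test compound or DMSO in 40 mM Tris pH 7.5, 20 mM MgCl2, 0.1 mg/mL BSA. ATP was added to 20 µM final for 1 h at room temperature, and ADP was read by ADP-Glo luminescence.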

[7] = tested on: panel of 379 human kinases; test: Selectivity profiling, Eurofins KinaseProfiler; format: biochemical; settings: 379 kinases
[8] = molecular target: panel of 379 human kinases (Homo sapiens, UniProt O43353); test: Selectivity profiling, Eurofins KinaseProfiler; format: biochemical; settings: read-out: inhibition rate against RIPK2
panel of 379 human kinases (Homo sapiens, UniProt O43353), sequence (O43353 whole entry): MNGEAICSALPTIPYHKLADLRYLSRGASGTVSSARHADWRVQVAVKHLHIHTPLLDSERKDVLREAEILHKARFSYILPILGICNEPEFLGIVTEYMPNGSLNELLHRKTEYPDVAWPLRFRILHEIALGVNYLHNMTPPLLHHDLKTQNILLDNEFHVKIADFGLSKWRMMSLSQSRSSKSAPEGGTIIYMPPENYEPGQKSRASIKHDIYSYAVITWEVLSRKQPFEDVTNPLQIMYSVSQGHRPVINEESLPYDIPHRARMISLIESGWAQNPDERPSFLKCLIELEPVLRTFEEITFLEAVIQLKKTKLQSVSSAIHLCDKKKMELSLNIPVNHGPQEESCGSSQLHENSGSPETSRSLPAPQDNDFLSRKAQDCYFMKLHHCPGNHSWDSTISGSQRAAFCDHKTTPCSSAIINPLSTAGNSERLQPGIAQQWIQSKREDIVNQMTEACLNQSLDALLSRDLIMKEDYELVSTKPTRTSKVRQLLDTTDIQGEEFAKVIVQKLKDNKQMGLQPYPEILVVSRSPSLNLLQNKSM

[9] = molecular target: panel of 379 human kinases (Homo sapiens, UniProt Q13882); test: Selectivity profiling, Eurofins KinaseProfiler; format: biochemical; settings: read-out: inhibition rate against breast tumor kinase (BRK)
panel of 379 human kinases (Homo sapiens, UniProt Q13882), sequence (Q13882 whole entry, the tested form may be a part): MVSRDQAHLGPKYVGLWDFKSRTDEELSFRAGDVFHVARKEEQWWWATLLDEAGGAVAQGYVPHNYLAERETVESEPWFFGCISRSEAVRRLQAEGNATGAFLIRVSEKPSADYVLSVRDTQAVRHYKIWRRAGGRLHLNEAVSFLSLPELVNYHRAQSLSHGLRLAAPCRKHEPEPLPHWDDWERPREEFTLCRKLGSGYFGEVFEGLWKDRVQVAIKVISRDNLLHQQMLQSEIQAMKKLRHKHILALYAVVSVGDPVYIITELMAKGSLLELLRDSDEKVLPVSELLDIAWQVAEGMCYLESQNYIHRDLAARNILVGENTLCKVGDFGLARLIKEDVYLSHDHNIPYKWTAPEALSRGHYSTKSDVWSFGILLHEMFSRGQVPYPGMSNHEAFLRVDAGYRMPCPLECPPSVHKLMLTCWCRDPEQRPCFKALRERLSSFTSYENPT

BRK kinase domain = BRK kinase domain (Homo sapiens, UniProt Q13882, C433T); test: ADP-Glo kinase assay, BRK; format: biochemical
BRK kinase domain, sequence (Q13882 185-446 C433T): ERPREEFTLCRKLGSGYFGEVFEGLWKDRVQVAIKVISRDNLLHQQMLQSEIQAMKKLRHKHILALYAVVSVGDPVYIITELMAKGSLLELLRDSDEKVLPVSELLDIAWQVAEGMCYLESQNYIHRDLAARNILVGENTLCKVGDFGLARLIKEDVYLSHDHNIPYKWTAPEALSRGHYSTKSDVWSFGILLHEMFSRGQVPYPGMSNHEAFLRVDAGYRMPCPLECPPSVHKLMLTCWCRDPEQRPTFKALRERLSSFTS
In short: as §1

L929 cells = test: Cell viability assay with or without zVAD; format: cell-based, mouse; settings: for on-target apoptosis in cells (in words): L929, murine cells

concentration at which caspase 3 is activated [4] [µM]	concentration at which cleavage of caspases 8 and 3 is seen (Western blot) [5] [µM]	Structure (SMILES)	EC50 [1] [nM]	EC50 [2] [nM]	RIPK3 and MLKL phosphorylation induced by TNF-α (Western blot) [3]	interaction between RIPK3 and RIPK1 (co-immunoprecipitation) (RIPK3-RIPK1 interaction)	change of CC50 between L929 and L929^RIPK3-/- cells (L929^RIPK3-/- cells)	activation of the apoptotic pathway: cleavage of caspase 8 and caspase 3 (Western blot) [5]	RIPK3 and MLKL phosphorylation induced by TNF-α (Western blot) [6]	change of CC50 in the presence or absence of zVAD (L929 cells; L929)	also measured
		CC[C@H](C)c1nc2cc(Nc3ccnc4ccc(S(=O)(=O)C(C)C)cc34)ccc2s1 [LK01001, (S)-2-(sec-butyl)-N-(6-(isopropylsulfonyl)quinolin-4-yl)benzo[d]thiazol-5-amine hydrochloride]	4100	7000							
> 50		CC[C@@H](C)c1nc2cc(Nc3ccnc4ccc(S(=O)(=O)C(C)C)cc34)ccc2s1.Cl [LK01002, (R)-2-(sec-butyl)-N-(6-(isopropylsulfonyl)quinolin-4-yl)benzo[d]thiazol-5-amine hydrochloride]	2000	4800	effectively inhibit RIPK3 and MLKL phosphorylation	neither increase the interaction of RIPK3 with RIPK1	remain largely unchanged	nor activate the apoptotic pathway	effectively inhibit RIPK3 and MLKL phosphorylation		
	> 100	CCC(C)c1nc2cc(-c3nn(C(C)(C)C)c4ncnc(N)c34)ccc2s1 (stereo not shown) [LK01004, 1-(tert-butyl)-3-(2-(sec-butyl)benzo[d]thiazol-5-yl)-1H-pyrazolo[3,4-d]pyrimidin-4-amine]		3000						do not change significantly in the presence or absence of zVAD	RIPK3-independent cell killing (off-target toxicity) (L929 cells; L929): still exhibit a substantial portion of RIPK3-independent cell killing; on-target apoptosis in cells (in words) (L929 cells): do not induce on-target apoptosis
	> 100	CC(C)(C)n1nc(-c2ccc3sc(C4CCCC4)nc3c2)c2c(N)ncnc21 [LK01005, 1-(tert-butyl)-3-(2-cyclopentylbenzo[d]thiazol-5-yl)-1H-pyrazolo[3,4-d]pyrimidin-4-amine]		2100						do not change significantly in the presence or absence of zVAD	RIPK3-independent cell killing (off-target toxicity) (L929 cells; L929): still exhibit a substantial portion of RIPK3-independent cell killing; on-target apoptosis in cells (in words) (L929 cells): do not induce on-target apoptosis
	> 10	Cl.O=S1(=O)C=C(C2CC2)c2cc3nccc(Nc4ccc5sc(C6CCCC6)nc5c4)c3cc21 [LK01033, 8-((2-cyclopentylbenzo[d]thiazol-5-yl)amino)-3-cyclopropylthieno[2,3-g]quinoline 1,1-dioxide hydrochloride]	110	390						does not change significantly in the presence or absence of zVAD	
> 50		CC(C)S(=O)(=O)c1cc2c(Nc3ccc4sc(C5CCCC5)nc4c3)ccnc2cc1OCCO [LK01045, 2-((4-((2-cyclopentylbenzo[d]thiazol-5-yl)amino)-6-(isopropylsulfonyl)quinolin-7-yl)oxy)ethan-1-ol]	160	610	effectively inhibits RIPK3 and MLKL phosphorylation	neither increase the interaction of RIPK3 with RIPK1	remain largely unchanged	nor activate the apoptotic pathway	effectively inhibits RIPK3 and MLKL phosphorylation		stronger potency compared to GSK'872 (EC50, HT29) ([1]; HT29 necroptosis): ~49 fold; stronger potency compared to LK01003 (EC50, HT29) ([1]; HT29 necroptosis): ~5 fold; stronger potency compared to GSK'872 (EC50, L929) ([2]; L929 necroptosis): approximately 6 fold; stronger potency compared to LK01003 (EC50, L929) ([2]; L929 necroptosis): approximately 6 fold
	> 100	N#Cc1c(Oc2ccc(F)c(NC(=O)Cc3cccc(C(F)(F)F)c3)c2)ccc2nc(NC(=O)C3CC3)sc12 [TAK-632, N-(7-Cyano-6-(4-fluoro-3-(2-(3-(trifluoromethyl)phenyl)acetamido)phenoxy)benzo[d]thiazol-2-yl)cyclopropanecarboxamide, reference compound]									
	0.1	Cl.O=S1(=O)C=C(C2CC2)c2cc3nccc(Nc4ccc5scnc5c4)c3cc21 [Zharp-99, 8-(benzo[d]thiazol-5-ylamino)-3-cyclopropylthieno[2,3-g]quinoline 1,1-dioxide hydrochloride, reference compound]	220	70							difference of CC50 in the presence or absence of zVAD (L929 cells; L929): ~ 36 fold

Structure (SMILES)	concentration at which caspase 3 is activated [4] [µM]	concentration at which cleavage of caspases 8 and 3 is seen (Western blot) [5] [µM]	EC50 [1] [nM]	EC50 [2] [nM]	RIPK3 and MLKL phosphorylation induced by TNF-α (Western blot) [3]	interaction between RIPK3 and RIPK1 (co-immunoprecipitation) (RIPK3-RIPK1 interaction)	change of CC50 between L929 and L929^RIPK3-/- cells (L929^RIPK3-/- cells)	activation of the apoptotic pathway: cleavage of caspase 8 and caspase 3 (Western blot) [5]	RIPK3 and MLKL phosphorylation induced by TNF-α (Western blot) [6]	change of CC50 in the presence or absence of zVAD (L929 cells; L929)	also measured
CC(C)S(=O)(=O)c1ccc2nccc(Nc3ccc4sc(C5CCCC5)nc4c3)c2c1.Cl [LK01003, 2-cyclopentyl-N-(6-(isopropylsulfonyl)quinolin-4-yl)benzo[d]thiazol-5-amine hydrochloride]	> 50		850	3700	effectively inhibit RIPK3 and MLKL phosphorylation	neither increase the interaction of RIPK3 with RIPK1	remain largely unchanged	nor activate the apoptotic pathway	effectively inhibit RIPK3 and MLKL phosphorylation		IC50 (RIPK2): 48 nM; selectivity index (SI), RIPK2 over RIPK3 (RIPK2): 24; S (35) score ([7]; 1 μM): approximately 0.005; S (35) score ([7]; 10 μM): approximately 0.03; number of kinases with over 65% inhibition rate ([7]; 10 μM): 12 kinases; inhibition at 1 µM [8]: > 65%; inhibition at 1 µM [9]: > 65%; IC50 (BRK kinase domain): 248 nM; selectivity index (SI), BRK over RIPK3 (BRK kinase domain): 124

Source: PMC12062462 (Nature Communications, 2025)
